Here are results for five molecules from article PMC6554731 (Bioorganic & medicinal chemistry, 2019).

The structures appear in SMILES notation.

The target in one series is T1, human Ero1α (Homo sapiens, UniProt Q96HE7, C104A/C131A/C166A).
T1 sequence (Q96HE7 22-468 C104A/C131A/C166A): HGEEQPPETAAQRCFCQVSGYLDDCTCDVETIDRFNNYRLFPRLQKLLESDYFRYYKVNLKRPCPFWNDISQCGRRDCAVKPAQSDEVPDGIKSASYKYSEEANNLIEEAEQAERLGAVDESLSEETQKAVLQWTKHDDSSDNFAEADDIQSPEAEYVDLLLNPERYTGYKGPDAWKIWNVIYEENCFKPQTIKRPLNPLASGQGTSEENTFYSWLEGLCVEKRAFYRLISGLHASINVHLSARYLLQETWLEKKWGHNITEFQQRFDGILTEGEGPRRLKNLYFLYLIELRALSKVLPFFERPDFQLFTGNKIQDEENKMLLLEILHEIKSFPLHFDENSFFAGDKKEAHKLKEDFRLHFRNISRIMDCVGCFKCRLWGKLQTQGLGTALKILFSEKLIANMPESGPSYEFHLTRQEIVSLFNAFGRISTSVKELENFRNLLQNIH
Kind of series: Amplex Red/Ero1α catalytic assay. Type of series: biochemical. In short, it runs like this:
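Hyperactive His-tagged human Ero1α (residues 22–468) expressed in E. coli BL21(DE3)RIL, Ni-NTA purified, oxidised with ferricyanide, monomeric gel-filtration fraction; 0.0625 mg/mL enzyme with HRP, 25 μM Amplex Red, human PDI (18–479) substrate 0.250–0.008 mg/mL, test compound 200–0.01 μM, 50 mM sodium phosphate pH 7.4; 30 min, 37 °C; fluorescence Ex 530/Em 590; two experiments in triplicate.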

In series [1] the test system is U266 cells. Kind of series: Western blot analysis of ER stress markers. It is filed as cell-based. Conditions: U266, 2, 4 and 8 h. In short, it runs like this:
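U266 lysates taken after 2, 4 and 8 h with DMSO or test compound, run on 8–10% SDS-PAGE and transferred to PVDF. Membranes blocked 1 h at room temperature in 5% milk/TBST, probed overnight at 4 °C for p-eIF2α, ATF4, ATF6 and β-actin, then HRP secondary for 1 h. Chemiluminescent detection; n=3 independent assays.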

Series [2] relates to U266 cells. Kind of series: Annexin V/propidium iodide double-staining assay. To be noted: 25 μM, 18 h. Type of series: cell-based. The essentials: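 U266 cells exposed to DMSO vehicle or 25 μM test compound for 18 h, then washed in ice-cold PBS and stained with Annexin V-FITC/PI in binding buffer for 15 min at 37 °C in the dark. Flow cytometry counted at least 10,000 cells per sample. Means ± SD from three independent experiments.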

A further series concerns Ero1L. To be noted: cited from earlier work.
A further series is described as follows: Solubility observations. It is filed as physicochemical.
Another series deals with normal PBMCs. Kind of series: Cell death in normal PBMCs. Type of series: cell-based. To be noted: data not shown.

For `CC1=NN(c2ccccc2)C(=O)/C1=C/c1ccc(-c2cccc(Br)c2)o1` [AK968], the “Activity against Ero1L (derivative screen, Supplementary Fig. 2)” value on human Ero1α is “inactive”.

Regarding `CC1=NN(c2ccc(C)cc2)C(=O)/C1=C/c1ccc(-c2ccc(C(=O)O)cc2)o1` [AN968], the “Activity against Ero1L (derivative screen, Supplementary Fig. 2)” value at human Ero1α was “marginally active”.

On to `O=C(O)c1cc(N2N=C(C(F)(F)F)/C(=C/c3ccc(-c4ccccc4)o3)C2=O)ccc1Cl` [EN460], for which, in the series with U266 cells [1], the ATF4 level entry is “modest increase”, the “full length ATF6 level” value is “reduced levels” and the p-eIF2α level result was “robust increase”. Further, the “Mode of Ero1L inhibition” value at human Ero1α (increasing substrate PDI with different EN460 concentrations) is “competitive”. For the same molecule, at human Ero1α (substrate PDI, with EN460), the Km entry was “increased” and the Vmax result was “largely stated the same”. In the series on U266 cells [2], the “Apoptosis (Annexin V positive cells)” value is listed as “induces apoptosis”. Further, the “Inhibition of the Ero1L enzyme” value in the series with Ero1L was “low micromolar range”. Besides, the Solubility entry in the series “Solubility observations” was “poor solubility”. Besides, the “Reachable concentration in vitro” value in “Solubility observations” (limited by poor solubility) is no more than 200 µM. In addition, the “Cell death in normal PBMCs” value with normal PBMCs is recorded as “sufficient to induce cell death”.

Consider `[N-]=[N+]=Nc1cccc(-c2ccc(/C=C3/C(=O)N(c4ccc(Cl)c(C(=O)O)c4)N=C3C(F)(F)F)o2)c1` [PB-10, (E)-5-(4-((5-(3-azidophenyl)furan-2-yl)methylene)-5-oxo-3-(trifluoromethyl)-4,5-dihydro-1H-pyrazol-1-yl)-2-chlorobenzoic acid], for which the Solubility entry in the series “Solubility observations” was “comparable in solubility to EN460”.

Consider `[N-]=[N+]=Nc1ccc(-c2ccc(/C=C3/C(=O)N(c4ccc(Cl)c(C(=O)O)c4)N=C3C(F)(F)F)o2)cc1` [PB-11, (E)-5-(4-((5-(4-azidophenyl)furan-2-yl)methylene)-5-oxo-3-(trifluoromethyl)-4,5-dihydro-1H-pyrazol-1-yl)-2-chlorobenzoic acid], for which the “Solubility in physiological buffers” value in “Solubility observations” (e.g. PBS pH 7.4) is “less soluble”.
